This is an account of results in PMC3896217 (Biochemistry, 2013).

The experiment addresses T1, B31 DBPA (Borreliella burgdorferi, UniProt O50917).
T1 sequence (O50917 24-191): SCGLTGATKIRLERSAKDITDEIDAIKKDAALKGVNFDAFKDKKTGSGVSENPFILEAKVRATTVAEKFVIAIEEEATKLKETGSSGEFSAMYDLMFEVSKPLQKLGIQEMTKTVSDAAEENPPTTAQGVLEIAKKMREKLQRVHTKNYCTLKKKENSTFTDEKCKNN
The experiment is described as follows: NMR control titration for non-specific TEMPO-DBPA interactions. In kind it is binding, Borrelia burgdorferi. To be noted: similar protein-to-ligand ratios as TEMPO-labeled heparin dp6. Put shortly: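 Samples of 400 μL held 150 to 200 μM ¹⁵N-labelled B31 WT DBPA in 50 mM NaH₂PO₄, pH 6.5, 150 mM NaCl. The DBPA construct was a His-tagged fusion expressed in E. coli BL21(DE3) in M9 medium, Ni-affinity purified and cleaved with USP2. Amide ¹H transverse relaxation was measured with delays of 1, 4.5, 8, 11.5, 15 and 18.5 ms.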

`CC1(C)CC(N)CC(C)(C)N1[O]` [4-amino-TEMPO]: the “changes in transverse relaxation rates of the protein” value was “no significant changes”.
